Data set [1] in a line: Cytotoxicity against human MCF7 cells over expressing TDP1 assessed as reduction in viable cells after 72 hrs by MTT assay. The conditions noted are these: MCF7 cells overexpressing TDP1. The data set is classed as cell-based. A digest of the protocol: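 MCF-7 cells (~2000/well) grown 24 h at 37 °C in IMDM, 5% CO2, then exposed to 0.1–100 μM compound for 72 h. Viable cells by MTT test; CC50 = concentration reducing cell number 50% vs untreated controls; average of three independent experiments.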

Data set [2] addresses T1, Tyrosyl-DNA phosphodiesterase 1 (Homo sapiens, UniProt Q9NUW8). Nature of the data set: Inhibition of recombinant TDP1 (unknown origin) using 5'-(5,6 FAM-aac gtc agg gtc ttc c-BHQ1)-3' as substrate measured at 1 min interval by fluorimetric method. A digest of the protocol: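 Recombinant TDP1 1.3 nM with 50 nM FAM/BHQ1 biosensor in 50 mM Tris-HCl pH 8.0, 50 mM NaCl, 7 mM β-mercaptoethanol, 26 °C. Fluorescence read each minute (Ex485/Em520). Slope over 0–7 min linear phase compared with DMSO control; IC50 from 11-point concentration-response curve.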

A short description of data set [3]: Cytotoxicity against human A549 cells assessed as reduction in viable cells after 72 hrs by MTT assay. The data set is classed as cell-based. A digest of the protocol: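 A-549 cells treated with compounds; after 72 h, viable cells measured by MTT colorimetric test. CC50 = concentration reducing cell number by 50% versus untreated controls.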
Data set [4] deals with T1, Tyrosyl-DNA phosphodiesterase 1. Nature of the data set: Inhibition of TDP1 in human MCF7 cells assessed as potentiation of camptothecin-induced cytotoxicity by measuring fold reduction in camptothecin CC50 at 0.5 uM after 72 hrs by MTT assay relative to camptothecin alone. In kind it is cell-based. A digest of the protocol: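 MCF-7 cells (~2000/well), pre-grown 24 h at 37 °C in IMDM, 5% CO2, treated with graded camptothecin plus 0.5 μM enamine for 72 h. Viability by MTT; camptothecin CC50 taken as 50% reduction in cell number vs untreated controls, compared with and without enamine.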
For orientation: Tetrazolium assays rely on reduction of a dye to a coloured formazan, in cell work by metabolically active cells.

Data set [5] shares this target. Nature of the data set: Inhibition of TDP1 in human A549 cells assessed as potentiation of camptothecin-induced cytotoxicity by measuring fold reduction in camptothecin CC50 at 0.5 uM after 72 hrs by MTT assay relative to camptothecin alone. In kind it is cell-based. In short, it runs like this: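 A-549 cells treated with graded camptothecin plus 0.5 μM enamine; viability by MTT after 72 h. Camptothecin CC50 compared with and without enamine.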

The target is the same in data set [6]. Kind of data set: Inhibition of recombinant TDP1 (unknown origin) assessed as reduction in BHQ1 excision from 3'-end of [32P]-labeled oligonucleotide substrate after 20 mins by polyacrilamide gel electrophoresis.

The structures appear in SMILES notation. pIC50: −log10 of the molar value. A value given as a limit tells only on which side of the number the result lay.

The term CC50 denotes the concentration that lowers cell viability or growth by half. As a reminder, the pIC50 is −log10 of the IC50, conventionally taken in molar units.

T1 sequence (Q9NUW8 whole entry): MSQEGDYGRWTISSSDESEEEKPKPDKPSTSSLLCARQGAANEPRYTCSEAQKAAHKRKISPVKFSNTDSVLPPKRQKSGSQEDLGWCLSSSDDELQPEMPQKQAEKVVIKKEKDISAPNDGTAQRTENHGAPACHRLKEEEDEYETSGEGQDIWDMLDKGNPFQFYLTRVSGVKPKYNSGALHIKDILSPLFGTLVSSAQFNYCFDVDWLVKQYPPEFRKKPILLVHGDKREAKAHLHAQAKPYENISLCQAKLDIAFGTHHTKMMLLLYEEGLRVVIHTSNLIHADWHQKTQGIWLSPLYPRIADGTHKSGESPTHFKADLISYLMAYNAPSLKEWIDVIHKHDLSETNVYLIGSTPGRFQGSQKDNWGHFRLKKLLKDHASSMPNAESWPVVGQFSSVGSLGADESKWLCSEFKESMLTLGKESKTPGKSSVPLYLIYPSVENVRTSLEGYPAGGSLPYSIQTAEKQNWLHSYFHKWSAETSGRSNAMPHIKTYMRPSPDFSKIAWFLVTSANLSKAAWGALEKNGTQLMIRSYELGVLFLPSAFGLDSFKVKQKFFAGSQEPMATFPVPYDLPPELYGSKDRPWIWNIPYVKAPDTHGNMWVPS

`CC(=O)c1c(O)c(C)c(O)c2c1OC1=CC(=O)/C(=C(/C)NCCCN3CCOCC3)C(=O)C12C` (stereo not given): in data set [1], the CC50 at 72 h was determined as 24 µM. The pIC50 in data set [2] is < 4.00.

For `CC(=O)c1c(O)c(C)c(O)c2c1OC1=CC(=O)/C(=C(/C)Nc3cccc(Br)c3)C(=O)C12C` (stereo not given), the CC50 at 72 h is > 100 µM in data set [3] and 18.1 µM in data set [1]. Also, the figures for the fold change (FC) in data set [4] and in data set [5] were 12.5 and 1.2, respectively. Besides, the pIC50 in data set [2] was 6.12.

For `CC(=O)c1c(O)c(C)c(O)c2c1OC1=CC(=O)/C(=C(/C)Nc3ccc(Cl)cc3)C(=O)[C@]12C`, the fold change (FC) in data set [4] turned out to be 0.35. The CC50 at 72 h in data set [1] is 16 µM. Further, the pIC50 in data set [2] is 5.79.

In the case of `CC(=O)c1c(O)c(C)c(O)c2c1OC1=CC(=O)/C(=C(/C)Nc3ccc(F)cc3)C(=O)[C@@]12C`, in data set [4], the fold change (FC) was found to be 2.1. The CC50 at 72 h in data set [1] is 22.2 µM. Also, the pIC50 in data set [2] is 5.81.

Regarding `CC(=O)c1c(O)c(C)c(O)c2c1OC1=CC(=O)/C(=C(/C)NCCCc3cc(C(C)(C)C)c(O)c(C(C)(C)C)c3)C(=O)C12C` (stereo not given), the CC50 at 72 h in data set [3] is > 100 µM; in data set [1], > 50 µM. Moreover, the results for the fold change (FC) in data set [4] and in data set [5] were 10.5 and 3.5, respectively. The pIC50 in data set [2] is 6.80.

For `CC(=O)c1c(O)c(C)c(O)c2c1OC1=CC(=O)/C(=C(/C)NCCc3ccc(O)cc3)C(=O)[C@@]12C`, the CC50 at 72 h was 70 µM in data set [3] and 21.5 µM in data set [1]. The fold change (FC) in data set [4] worked out at 12.8; in data set [5] it was 1.3. Besides, the pIC50 in data set [2] was 6.10.

As to `CC(=O)c1c(O)c(C)c(O)c2c1OC1=CC(=O)/C(=C(/C)Nc3ccccc3)C(=O)[C@@]12C`, the fold change (FC) in data set [4] is 1.2. For the same molecule, the CC50 at 72 h in data set [1] is > 50 µM. For the same molecule, in data set [2], the pIC50 is 5.82.

With `CC(=O)c1c(O)c(C)c(O)c2c1OC1=CC(=O)/C(=C(/C)NCCN(C)C)C(=O)C12C` (stereo not given), the CC50 at 72 h in data set [1] was 33 µM. For the same molecule, the pIC50 in data set [2] was < 4.00.

Consider `CC(=O)c1c(O)c(C)c(O)c2c1OC1=CC(=O)/C(=C(/C)Nc3ccc(Br)cc3)C(=O)[C@]12C`, for which the fold change (FC) in data set [4] worked out at 0.92. Also, the CC50 at 72 h in data set [1] was 10.6 µM. In data set [2], the pIC50 is 6.24.

Regarding `CC(=O)c1c(O)c(C)c(O)c2c1OC1=CC(=O)/C(=C(/C)Nc3ccc(Cl)cc3)C(=O)[C@@]12C`, the fold change (FC) in data set [4] came out at 0.51. In addition, the CC50 at 72 h in data set [1] was > 50 µM. In data set [2], the pIC50 is 5.74.

Regarding `CC(=O)c1c(O)c(C)c(O)c2c1OC1=CC(=O)/C(=C(/C)NCCc3cc(C(C)(C)C)c(O)c(C(C)(C)C)c3)C(=O)C12C` (stereo not given), the fold change (FC) in data set [4] is 1.7. The CC50 at 72 h in data set [1] is > 50 µM. In addition, the pIC50 in data set [2] is 6.72.

`CC(=O)c1c(O)c(C)c(O)c2c1OC1=CC(=O)/C(=C(/C)Nc3ccc(F)cc3)C(=O)[C@]12C`: the fold change (FC) in data set [4] was 1.6. Moreover, in data set [1], the CC50 at 72 h was > 50 µM. Besides, the pIC50 in data set [2] is 6.03.

Consider `CC(=O)c1c(O)c(C)c(O)c2c1OC1=CC(=O)/C(=C(/C)Nc3cccc(F)c3)C(=O)C12C` (stereo not given), for which the results for the CC50 at 72 h in data set [3] and in data set [1] were > 100 µM and 35 µM, respectively. Moreover, the fold change (FC) in data set [4] amounted to 12.8; in data set [5] it was 1.6. In addition, the pIC50 in data set [2] was 5.86.

With `CC(=O)c1c(O)c(C)c(O)c2c1OC1=CC(=O)/C(=C(/C)Nc3ccc(Br)cc3)C(=O)[C@@]12C`, the pIC50 was 5.34 in data set [6] and 6.59 in data set [2]. The fold change (FC) in data set [4] amounted to 1.5. Moreover, the CC50 at 72 h in data set [1] worked out at 39.3 µM.

On to `CC(=O)C1=C(O)C=C2Oc3c(C(C)=O)c(O)c(C)c(O)c3[C@@]2(C)C1=O` [(+)-USNIC ACID], for which, in data set [1], the CC50 at 72 h is 52.3 µM. In data set [2], the pIC50 was < 4.00.

Take `CC(=O)c1c(O)c(C)c(O)c2c1OC1=CC(=O)/C(=C(/C)Nc3ccccc3)C(=O)[C@]12C`: the fold change (FC) in data set [4] came out at 1. Besides, the CC50 at 72 h in data set [1] was 39 µM. Also, the negative-log IC50 (pIC50) in data set [2] is 5.72.

Consider `CC(=O)C1=C(O)C=C2Oc3c(C(C)=O)c(O)c(C)c(O)c3[C@]2(C)C1=O` [(-)-USNIC ACID], for which the pIC50 in data set [2] was < 4.00.

The values are drawn from ChEMBL document CHEMBL3997772, “Tyrosyl-DNA Phosphodiesterase 1 Inhibitors: Usnic Acid Enamines Enhance the Cytotoxic Effect of Camptothecin” (J Nat Prod, 2016).
